From ChEMBL document CHEMBL4339193, “Phenotypic Screening-Based Identification of 3,4-Disubstituted Piperidine Derivatives as Macrophage M2 Polarization Modulators: An Opportunity for Treating Multiple Sclerosis” (J Med Chem, 2019)
The source made the active and inactive calls. The rule behind the calls is not given here.

Assays:
RAW264.7 [1] = assay: Modulation of M2 polarization in mouse RAW264.7 cells assessed as change in Arg1 mRNA expression at 300 nM measured after 24 hrs by qRT-PCR analysis relative to control; type: functional
Procedure, shortened: (§1)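 RAW264.7 cells (DMEM, 10% FBS) given 300 nM compound for 24 h; IL-4 20 ng/ml as positive control. Arg1 mRNA measured by qRT-PCR; fold change = expression in dosed group / expression in untreated control.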

RAW264.7 [2] = assay: Modulation of M1 polarization in mouse RAW264.7 cells assessed as change in Mcp1 mRNA expression at 300 nM measured after 24 hrs by qRT-PCR analysis relative to control; type: functional, cell-based; details: RAW264.7, 24 h, read-out: FC
Procedure, shortened: (§2)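 RAW264.7 cells (DMEM, 10% FBS) exposed 24 h to 300 nM compound alone; LPS 50 ng/ml as positive control. Mcp1 mRNA by qRT-PCR; fold change = dosed group level / control group level.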

RAW264.7 [3] = assay: Modulation of M2 polarization in mouse RAW264.7 cells assessed as up regulation of Arg1 mRNA expression at 300 nM measured after 24 hrs by qRT-PCR analysis; type: functional, cell-based; procedure, shortened: as §1
RAW264.7 [4] = assay: Modulation of M1 polarization in mouse RAW264.7 cells assessed as up regulation of Mcp1 mRNA expression at 300 nM measured after 24 hrs by qRT-PCR analysis; type: cell-based; details: raw264.7, 24 h, 0.3 µM; procedure, shortened: as §2

O=C(NCCN1CCCC(c2ccccc2)C1)c1ccc(-c2ccn[nH]2)cc1 (stereo unspecified)
fold change (FC) (RAW264.7 [1]): 1.48 | fold induction at 0.3 µM (RAW264.7 [2]): 1.52

O=C(Nc1n[nH]c(=O)c2ccccc12)c1cccc(C(=O)N2CCN(C(=O)C3CC3)CC2)c1
Activity (RAW264.7 [3]): Active

Cl.Cn1ncc(Br)c1-c1ccc(C(=O)N[C@@H]2CNCC[C@H]2c2ccc(F)c(F)c2)cn1
fold change (FC) (RAW264.7 [1]): 0.56 | fold induction at 0.3 µM (RAW264.7 [2]): 1.32

Cl.Cn1ncc(Cl)c1-c1ccc(C(=O)N[C@@H]2CNCC[C@H]2c2ccc(F)c(F)c2)cc1Cl
fold change (FC) (RAW264.7 [1]): 1.72 | fold induction at 0.3 µM (RAW264.7 [2]): 1.16

Cc1ccc(C(=O)N[C@@H]2CNCC[C@H]2c2cccc(F)c2)o1.Cl
fold change (FC) (RAW264.7 [1]): 1.76 | fold induction at 0.3 µM (RAW264.7 [2]): 1.89

O=C(NCCN1CCC(c2ccccc2)C1)c1ccc(-c2cc[nH]n2)cc1 (stereo unspecified)
fold change (FC) (RAW264.7 [1]): 2.22 | fold induction at 0.3 µM (RAW264.7 [2]): 1.86

Cn1nccc1C(=O)N1CC(c2cc(F)cc(F)c2)C2[C@H]1C1CCN2CC1 (single isomer, unassigned)
fold change (FC) (RAW264.7 [1]): 1.16 | fold induction at 0.3 µM (RAW264.7 [2]): 1.4

Cl.Cn1nccc1-c1ccc(C(=O)N[C@H]2CCCNC2)c(F)c1
fold change (FC) (RAW264.7 [1]): 2.11 | fold induction at 0.3 µM (RAW264.7 [2]): 2.26

CC(=O)N[C@@H]1Cc2ccccc2[C@H]1NC(=O)c1cn[nH]c1-c1cccc(F)c1
fold change (FC) (RAW264.7 [1]): 0.8 | fold induction at 0.3 µM (RAW264.7 [2]): 2.14

CCNC(=O)c1ccc(-c2ccnn2C)cc1F
fold change (FC) (RAW264.7 [1]): 2.31 | fold induction at 0.3 µM (RAW264.7 [2]): 1.83

Cc1cc(-c2ccnn2C)cnc1C(=O)N[C@@H]1CNCC[C@H]1c1cccc(F)c1.Cl
fold change (FC) (RAW264.7 [1]): 0.95 | fold induction at 0.3 µM (RAW264.7 [2]): 1.99

Cc1ccc([C@@H]2CN(C(=O)c3ccc(-c4ccn[nH]4)cc3)C[C@H]2N(C)C)cc1
fold change (FC) (RAW264.7 [1]): 4.85 | fold induction at 0.3 µM (RAW264.7 [2]): 1.24

COc1ccccc1C(=O)N[C@@H]1CNCC[C@H]1c1cccc(F)c1.Cl
fold change (FC) (RAW264.7 [1]): 1.32 | fold induction at 0.3 µM (RAW264.7 [2]): 1.42

Cc1cc(-c2ccnn2C)cnc1C(=O)N[C@@H]1CNCC[C@H]1c1ccc(Cl)c(C(F)(F)F)c1.Cl
fold change (FC) (RAW264.7 [1]): 0.4 | fold induction at 0.3 µM (RAW264.7 [2]): 1.37

COc1ccc(S(=O)(=O)Nc2ccc(OC)c(-c3ccc(O)cc3)c2)cc1
Activity (RAW264.7 [3]): Active

Cl.Cn1ncc(Cl)c1-c1ccc(C(=O)N[C@@H]2CNCC[C@H]2c2ccc(F)c(F)c2)cn1
fold change (FC) (RAW264.7 [1]): 0.27 | fold induction at 0.3 µM (RAW264.7 [2]): 1.01

Cl.Cn1ncc(Br)c1-c1ccc(C(=O)N[C@@H]2CNCC[C@H]2c2cccc(F)c2)nc1
fold change (FC) (RAW264.7 [1]): 0.78 | fold induction at 0.3 µM (RAW264.7 [2]): 1.14

Cl.Cn1nccc1-c1ccc(C(=O)N[C@@H]2CNCC[C@H]2c2ccc(F)c(F)c2)cn1
fold change (FC) (RAW264.7 [1]): 0.85 | fold induction at 0.3 µM (RAW264.7 [2]): 1.23

CCN(CC)C(=O)c1ccc(-c2ccnn2C)cc1F
fold change (FC) (RAW264.7 [1]): 1.96 | fold induction at 0.3 µM (RAW264.7 [2]): 1.97

Cc1cc(C(=O)N[C@@H]2CNCC[C@H]2c2cccc(F)c2)ccc1-c1c(Br)cnn1C.Cl
fold change (FC) (RAW264.7 [1]): 6.54 | fold induction at 0.3 µM (RAW264.7 [2]): 1.89

Cc1ccc(C(=O)N[C@@H]2CNCC[C@H]2c2cccc(F)c2)s1.Cl
fold change (FC) (RAW264.7 [1]): 1.44 | fold induction at 0.3 µM (RAW264.7 [2]): 1.54

O=C1NCCN(C(=O)c2ccc(-c3cc[nH]n3)cc2)C1Cc1ccccc1 (stereo unspecified)
fold change (FC) (RAW264.7 [1]): 1.33 | fold induction at 0.3 µM (RAW264.7 [2]): 1.53

Cc1cc(C(=O)N[C@@H]2CNCC[C@H]2c2ccc(Cl)c(C(F)(F)F)c2)ccc1-c1c(Cl)cnn1C.Cl
fold change (FC) (RAW264.7 [1]): 1.82 | fold induction at 0.3 µM (RAW264.7 [2]): 4.85

Cn1nccc1-c1ccc(C(=O)Nc2ccc(F)cc2)c(F)c1
fold change (FC) (RAW264.7 [1]): 1.63 | fold induction at 0.3 µM (RAW264.7 [2]): 2.01

COc1ccc(NC(=O)c2ccc(-c3ccnn3C)cc2F)cc1
fold change (FC) (RAW264.7 [1]): 3.86 | fold induction at 0.3 µM (RAW264.7 [2]): 2.16

Cc1ccc(S(=O)(=O)N2CCN(c3nc4ccccc4nc3S(=O)(=O)c3ccc(F)cc3)CC2)cc1
Activity (RAW264.7 [3]): Active

Cl.Cn1nccc1-c1ccc(C(=O)N[C@@H]2CNCC[C@H]2c2cccc(F)c2)c(F)c1
Activity (RAW264.7 [3]): Active | Activity (RAW264.7 [4]): Non-Toxic | fold change (FC) (RAW264.7 [1]): 10.05 | fold induction at 0.3 µM (RAW264.7 [2]): 1.54

COc1cccc(-c2noc(-c3nn(-c4ccc(Cl)cc4)c4ccccc34)n2)c1
Activity (RAW264.7 [3]): Active

Cl.Cn1ncc(Cl)c1-c1ccc(C(=O)N[C@@H]2CNCC[C@H]2c2ccc(Cl)c(C(F)(F)F)c2)c(F)c1
fold change (FC) (RAW264.7 [1]): 10.33 | fold induction at 0.3 µM (RAW264.7 [2]): 3.54

Cl.Cn1nccc1C(=O)N[C@@H]1CNCC[C@H]1c1cccc(F)c1
fold change (FC) (RAW264.7 [1]): 1.62 | fold induction at 0.3 µM (RAW264.7 [2]): 2.05

Cl.Cn1nccc1-c1ccc(C(=O)N[C@@H]2CNCC[C@H]2c2ccc(Cl)c(C(F)(F)F)c2)cc1Cl
fold change (FC) (RAW264.7 [1]): 5.08 | fold induction at 0.3 µM (RAW264.7 [2]): 1.49

Cn1nccc1C(=O)N1C[C@@H](c2cc(F)cc(F)c2)[C@@H]2[C@H]1C1CCN2CC1
fold change (FC) (RAW264.7 [1]): 2.22 | fold induction at 0.3 µM (RAW264.7 [2]): 1.95

Cl.Cn1ncc(Cl)c1-c1ccc(C(=O)N[C@@H]2CNCC[C@H]2c2ccc(F)c(F)c2)cc1
fold change (FC) (RAW264.7 [1]): 1.97 | fold induction at 0.3 µM (RAW264.7 [2]): 1.5

Cl.Cn1ncc(Cl)c1-c1ccc(C(=O)N[C@@H]2CNCC[C@H]2c2ccc(Cl)c(C(F)(F)F)c2)cc1
fold change (FC) (RAW264.7 [1]): 2.82 | fold induction at 0.3 µM (RAW264.7 [2]): 5.08

Cn1nccc1-c1ccc(C(=O)N[C@@H]2CNCC[C@H]2c2ccc(F)c(F)c2)cc1.O=C(O)C(O)C(O)C(=O)O
fold change (FC) (RAW264.7 [1]): 3.42 | fold induction at 0.3 µM (RAW264.7 [2]): 0.9

CN(CC1Cc2ccccc2CN1C)C(=O)c1ccc(-c2ccn[nH]2)cc1 (stereo unspecified)
fold change (FC) (RAW264.7 [1]): 2.35 | fold induction at 0.3 µM (RAW264.7 [2]): 1.14

Cl.Cn1ncc(Br)c1-c1ccc(C(=O)N[C@@H]2CNCC[C@H]2c2cccc(F)c2)cc1Cl
fold change (FC) (RAW264.7 [1]): 10.12 | fold induction at 0.3 µM (RAW264.7 [2]): 2.05

Cl.Cn1nccc1-c1ccc(C(=O)N[C@H]2CNCC[C@@H]2c2cccc(F)c2)c(F)c1
fold change (FC) (RAW264.7 [1]): 0.31 | fold induction at 0.3 µM (RAW264.7 [2]): 1.76

Cl.O=C(N[C@@H]1CNCC[C@H]1c1cccc(F)c1)c1ccc(F)cc1
fold change (FC) (RAW264.7 [1]): 0.91 | fold induction at 0.3 µM (RAW264.7 [2]): 1.64

O=C(NCC(c1ccccc1F)N1CCCC1)c1ccc(-c2cc[nH]n2)cc1 (stereo unspecified)
fold change (FC) (RAW264.7 [1]): 1.09 | fold induction at 0.3 µM (RAW264.7 [2]): 1.34

Cc1cc(C(=O)N[C@@H]2CNCC[C@H]2c2cccc(F)c2)ccc1-c1c(Cl)cnn1C.Cl
fold change (FC) (RAW264.7 [1]): 8.35 | fold induction at 0.3 µM (RAW264.7 [2]): 2.44

CC(C)C[C@H](NC(=O)[C@H](Cc1ccccc1)NC(=O)C[C@H](NC(=O)c1ccc2ccccc2c1)c1ccccc1)C(=O)[C@]1(C)CO1
Activity (RAW264.7 [3]): Active

O=C(NCCN1CCC(c2ccccc2)CC1)c1ccc(-c2cc[nH]n2)cc1
fold change (FC) (RAW264.7 [1]): 3.92 | fold induction at 0.3 µM (RAW264.7 [2]): 2.14

Cl.Cn1nccc1-c1ccc(C(=O)N[C@@H]2CNCC[C@H]2c2ccc(F)c(F)c2)c(F)c1
fold change (FC) (RAW264.7 [1]): 3.99 | fold induction at 0.3 µM (RAW264.7 [2]): 0.39

Cc1cc(-c2c(Br)cnn2C)cnc1C(=O)N[C@@H]1CNCC[C@H]1c1cccc(F)c1.Cl
fold change (FC) (RAW264.7 [1]): 0.71 | fold induction at 0.3 µM (RAW264.7 [2]): 1.63

Cl.O=C(N[C@@H]1CNCC[C@H]1c1cccc(F)c1)c1ccccc1F
fold change (FC) (RAW264.7 [1]): 1.01 | fold induction at 0.3 µM (RAW264.7 [2]): 1.72

Cn1ncc(Br)c1-c1ccc(C(=O)N[C@@H]2CNCC[C@H]2c2ccc(F)c(F)c2)cc1.O=C(O)C(O)C(O)C(=O)O
fold change (FC) (RAW264.7 [1]): 2.27 | fold induction at 0.3 µM (RAW264.7 [2]): 1.77
